# Active and inactive are the calls of the source. No cut-off for these calls is given here.
# Tests used:
# [1] = test system: Mus musculus; assay: Effect on 5-hydroxytryptamine level in Kunming mouse hypothalamus at 40 mg/kg, po treated for 7 days by HPLC-ECD analysis; assay type: functional, organism-based
# Procedure, shortened: (§1)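 Male Kunming mice (18–20 g) given vehicle or 40 mg/kg for 7 days, then killed by cervical dislocation. Frontal cortex, hippocampus, striatum, hypothalamus and thalamus dissected on ice, homogenized in ice-cold 0.2 M perchloric acid with 0.1 mM EDTA, centrifuged 15,000 rpm, 20 min, 4 °C. Supernatant analysed by HPLC-ECD at +0.50 V; phosphate/octanesulfonate mobile phase pH 3.0 with 12% methanol. Levels in ng/g, mean ± SEM.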
# [2] = test system: Mus musculus; assay: Increase in ratio of 5-hydroxyindole-3-acetic acid to 5-hydroxytryptamine level in Kunming mouse hypothalamus at 40 mg/kg, po treated for 7 days by HPLC-ECD analysis; assay type: functional, organism-based; procedure, shortened: as §1
# [3] = test system: Mus musculus; assay: Decrease in dopamine level in Kunming mouse hypothalamus at 40 mg/kg, po treated for 7 days by HPLC-ECD analysis; assay type: functional, organism-based
# Procedure, shortened: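 Male Kunming mice received vehicle or 40 mg/kg for 7 days, then were killed by cervical dislocation and the brain regions dissected on ice. Tissue was homogenized in ice-cold 0.2 M perchloric acid with 0.1 mM EDTA and centrifuged at 15,000 rpm, 20 min, 4 °C. Supernatant was analyzed by HPLC-ECD (+0.50 V; phosphate/octanesulfonate mobile phase, pH 3.0). Results in ng/g, mean ± SEM.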
# [4] = test system: Mus musculus; assay: Increase in ratio of 3,4-dihydroxyphenylacetic acid and 4-hydroxy-3-methoxyphenylacetic acid to dopamine level in Kunming mouse thalamus at 40 mg/kg, po treated for 7 days by HPLC-ECD analysis; assay type: functional, organism-based; procedure, shortened: as §1
# [5] = test system: Rattus norvegicus; assay: Toxicity in Sprague-Dawley rat assessed as change in breathing rate at 2000 mg/kg, po measured continuously for first 4 hrs followed by measured every hour for next 24 hrs and at 6 hrs intervals for following 48 hrs post dose; assay type: organism-based; details: in vivo
# Procedure, shortened: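 Followed OECD 425 in adult SD rats (180–220 g), three groups of six. Vehicle control received 0.5% CMC-Na orally; separate male and female groups received 2000 mg/kg orally. Endpoints observed: behaviour, breathing, cutaneous effects, sensory nervous system responses, gastrointestinal effects and deaths.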
# [6] = test system: Rattus norvegicus; assay: Toxicity in Sprague-Dawley rat assessed as ulceration at 2000 mg/kg, po measured over 4 hrs; assay type: organism-based; details: in vivo
# Procedure, shortened: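 Acute oral toxicity run per OECD 425 in adult SD rats (180–220 g). Six animals per group: vehicle control (0.5% CMC-Na, oral), male rats and female rats each dosed orally at 2000 mg/kg. Animals were watched continuously for the first 4 h for behavior, breathing, cutaneous signs (irritation, ulceration, caustic injury, skin rashes), sensory nervous and gastrointestinal effects. Later checks were hourly for 24 h, then every 6 h for 48 h.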
# [7] = Retention time of the compound by UPLC-IT-TOF-MS analysis; assay type: physicochemical
# Procedure, shortened: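 Retention on C18 column (100 × 2.1 mm, 1.8 µm) at 30 °C; mobile phase A 0.05% formic acid in water, B 0.05% formic acid in acetonitrile, 0.2 mL/min, linear 5–100% B over 0–18.0 min; IT-TOF-MS detection in positive and negative modes.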
# [8] = Drug metabolism in Sprague-Dawley rat feces assessed as 5'-(1-hydroxyallyl)-5-(1-hydroxypropyl)-2'-((2S,3R,4S,5S,6R)-3,4,5-trihydroxy-6-(hydroxymethyl)tetrahydro-2H-pyran-2-yloxy)biphenyl-2-yl hydrogen sulfate formation at 100 mg/kg, po by UPLC-IT-TOF-MS analysis; assay type: ADME, organism-based; details: in vivo
# Procedure, shortened: (§2)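 Rats (n = 6) housed in metabolic cages received 100.0 mg/kg orally; controls received 0.5% CMC-Na. Plasma, urine and faeces were collected and analyzed by LC-IT-TOF-MS on a C18 column at 30 °C. Gradient 5–100% acetonitrile with 0.05% formic acid over 18 min at 0.2 mL/min; positive and negative ion MS/MS.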
# [9] = Drug metabolism in Sprague-Dawley rat plasma assessed as (2S,3S,4S,5R,6S)-6-(5'-allyl-5-(1-hydroxyallyl)-2'-((2S,3R,4S,5S,6R)-3,4,5-trihydroxy-6-(hydroxymethyl)tetrahydro-2H-pyran-2-yloxy)biphenyl-2-yloxy)-3,4,5-trihydroxytetrahydro-2H-pyran-2-carboxylic acid formation at 100 mg/kg, po by UPLC-IT-TOF-MS analysis; assay type: ADME, organism-based; details: in vivo; procedure, shortened: as §2
# [10] = Drug metabolism in Sprague-Dawley rat feces assessed as (2S,3R,4S,5S,6R)-2-(5'-allyl-2'-hydroxy-5-(1-hydroxyallyl)biphenyl-2-yloxy)-6-(hydroxymethyl)tetrahydro-2H-pyran-3,4,5-triol formation at 100 mg/kg, po by UPLC-IT-TOF-MS analysis; assay type: ADME, organism-based; details: in vivo; procedure, shortened: as §2
# [11] = Drug metabolism in Sprague-Dawley rat plasma assessed as 5-allyl-5'-(1-hydroxyallyl)-2'-((2S,3R,4S,5S,6R)-3,4,5-trihydroxy-6-(hydroxymethyl)tetrahydro-2H-pyran-2-yloxy)biphenyl-2-yl hydrogen sulfate formation at 100 mg/kg, po by UPLC-IT-TOF-MS analysis; assay type: ADME, organism-based; details: in vivo
# Procedure, shortened: (§3)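 Male/unspecified SD rats (n = 6) housed individually in metabolic cages, dosed orally at 100.0 mg/kg; controls given 0.5% CMC-Na orally. Plasma, urine and faeces collected. LC-IT-TOF-MS on C18 column at 30 °C, formic acid (0.05%) water/acetonitrile gradient 5–100% B over 18 min, 0.2 mL/min; positive and negative ion modes with automatic MS/MS.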
# [12] = Drug metabolism in Sprague-Dawley rat plasma assessed as (2S,3S,4S,5R,6S)-6-(5-acryloyl-2'-hydroxy-5'-(1-hydroxyallyl)biphenyl-2-yloxy)-3,4,5-trihydroxytetrahydro-2H-pyran-2-carboxylic acid formation at 100 mg/kg, po by UPLC-IT-TOF-MS analysis; assay type: ADME, organism-based; details: in vivo; procedure, shortened: as §2
# [13] = Drug metabolism in Sprague-Dawley rat urine assessed as 2S,3S,4S,5R,6S)-6-(5,5'-diallyl-2'-((2S,3R,4S,5S,6R)-3,4,5-trihydroxy-6-(hydroxymethyl)tetrahydro-2H-pyran-2-yloxy)biphenyl-2-yloxy)-3,4,5-trihydroxytetrahydro-2H-pyran-2-carboxylic acid formation at 100 mg/kg, po by UPLC-IT-TOF-MS analysis; assay type: ADME, organism-based; details: in vivo; procedure, shortened: as §3
# [14] = Drug metabolism in Sprague-Dawley rat plasma assessed as 1-(5'-allyl-2'-hydroxy-6-((2S,3R,4S,5S,6R)-3,4,5-trihydroxy-6-(hydroxymethyl)tetrahydro-2H-pyran-2-yloxy)biphenyl-3-yl)prop-2-en-1-one formation at 100 mg/kg, po by UPLC-IT-TOF-MS analysis; assay type: ADME, organism-based; details: in vivo; procedure, shortened: as §2
# [15] = Drug metabolism in Sprague-Dawley rat feces assessed as 1-(2'-hydroxy-5'-(1-hydroxyallyl)-6-((2S,3R,4S,5S,6R)-3,4,5-trihydroxy-6-(hydroxymethyl)tetrahydro-2H-pyran-2-yloxy)biphenyl-3-yl)prop-2-en-1-one formation at 100 mg/kg, po by UPLC-IT-TOF-MS analysis; assay type: ADME, organism-based; details: in vivo; procedure, shortened: as §2
# [16] = Drug level in Sprague-Dawley rat plasma at 100 mg/kg, po by UPLC-IT-TOF-MS analysis; assay type: ADME, organism-based; details: in vivo; procedure, shortened: as §2
# [17] = Drug level in Sprague-Dawley rat urine at 100 mg/kg, po by UPLC-IT-TOF-MS analysis; assay type: ADME, organism-based; details: in vivo; procedure, shortened: as §2
# [18] = Drug metabolism in Sprague-Dawley rat plasma assessed as (2S,3R,4S,5S,6R)-2-(5,5'-diallyl-2'-methoxybiphenyl-2-yloxy)-6-(hydroxymethyl)tetrahydro-2H-pyran-3,4,5-triol formation at 100 mg/kg, po by UPLC-IT-TOF-MS analysis; assay type: ADME, organism-based; details: in vivo; procedure, shortened: as §2
# [19] = Drug metabolism in Sprague-Dawley rat feces assessed as 5,5'-diallylbiphenyl-2,2'-diol formation at 100 mg/kg, po by UPLC-IT-TOF-MS analysis; assay type: ADME, organism-based; details: in vivo; procedure, shortened: as §2
smiles,measurement,setting,value
C=CCc1ccc(O)c(-c2cc(CC=C)ccc2O[C@@H]2O[C@H](CO)[C@@H](O)[C@H](O)[C@H]2O)c1,Activity,[1],inactive
same,Activity,[2],Active
same,Activity,[3],Active
same,Activity,[4],Active
same,Activity,[5],Non-Toxic
same,Activity,[6],Non-Toxic
same,Retention_time,[7],11.23 min
same,Drug metabolism,[8],Metabolite_Notdetected
same,Drug metabolism,[9],Metabolite_Notdetected
same,Drug metabolism,[10],Metabolite_Notdetected
same,Drug metabolism,[11],Metabolite_Notdetected
same,Drug metabolism,[12],Metabolite_Notdetected
same,Drug metabolism,[13],Metabolite_Detected
same,Drug metabolism,[14],Metabolite_Notdetected
same,Drug metabolism,[15],Metabolite_Notdetected
same,Drug uptake,[16],Active
same,Drug uptake,[17],Not Active
same,Drug metabolism,[18],Metabolite_Detected
same,Drug metabolism,[19],Metabolite_Detected

# Source: ChEMBL document CHEMBL4270555, “Synthesis and biological evaluation of magnolol derivatives as melatonergic receptor agonists with potential use in depression” (Eur J Med Chem, 2018)
